These results are taken from publication PMC6358270 (Toxicological Sciences, 2018).

“Also recorded” adds a separate entry of the source. Where two headings read alike, the source gives them in different places.

Series [1] has as its system primary human hepatocytes. Particulars: ref Wolenski et al., 2017; cited from earlier work.
Series [2] deals with HepG2 cells. As to conditions: ref Otieno et al., 2018, cited from earlier work; for effect on OCR / basal respiration: HepG2 cells.
The conditions of series [3]: ref Wolenski et al., 2017; cited from earlier work.
A further series relates to patients with T2D. As to conditions: Phase II clinical trials, ref Kaku et al., 2015; cited from earlier work.
In the next series the target is T1, human NTCP (Homo sapiens, UniProt Q14973).
T1 sequence (Q14973 1-349): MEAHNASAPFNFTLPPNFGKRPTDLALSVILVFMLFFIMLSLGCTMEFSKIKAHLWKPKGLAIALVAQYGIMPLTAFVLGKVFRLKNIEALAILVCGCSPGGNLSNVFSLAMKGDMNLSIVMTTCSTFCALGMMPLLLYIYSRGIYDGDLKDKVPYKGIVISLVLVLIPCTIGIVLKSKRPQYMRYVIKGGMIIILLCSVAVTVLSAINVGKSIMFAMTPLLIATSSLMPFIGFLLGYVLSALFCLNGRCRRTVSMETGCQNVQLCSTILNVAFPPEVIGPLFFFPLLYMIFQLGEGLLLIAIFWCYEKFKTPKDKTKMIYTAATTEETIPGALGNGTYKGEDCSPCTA
Description: NTCP uptake transporter inhibition Ki determination in CHO cells. Format: cell-based. As to conditions: based on alpha >> 1, increasing Km, nearly constant Vmax.

Series [4] deals with human BSEP ABC transporter (Homo sapiens, UniProt O95342). Nature of the series: BSEP vesicular transport inhibition Ki determination assay. Format: biochemical. The method in brief: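 Inside-out membrane vesicles expressing BSEP. Transporter-specific taurocholate accumulation was measured across a range of test compound concentrations.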
Sequence of human BSEP ABC transporter (O95342 whole entry): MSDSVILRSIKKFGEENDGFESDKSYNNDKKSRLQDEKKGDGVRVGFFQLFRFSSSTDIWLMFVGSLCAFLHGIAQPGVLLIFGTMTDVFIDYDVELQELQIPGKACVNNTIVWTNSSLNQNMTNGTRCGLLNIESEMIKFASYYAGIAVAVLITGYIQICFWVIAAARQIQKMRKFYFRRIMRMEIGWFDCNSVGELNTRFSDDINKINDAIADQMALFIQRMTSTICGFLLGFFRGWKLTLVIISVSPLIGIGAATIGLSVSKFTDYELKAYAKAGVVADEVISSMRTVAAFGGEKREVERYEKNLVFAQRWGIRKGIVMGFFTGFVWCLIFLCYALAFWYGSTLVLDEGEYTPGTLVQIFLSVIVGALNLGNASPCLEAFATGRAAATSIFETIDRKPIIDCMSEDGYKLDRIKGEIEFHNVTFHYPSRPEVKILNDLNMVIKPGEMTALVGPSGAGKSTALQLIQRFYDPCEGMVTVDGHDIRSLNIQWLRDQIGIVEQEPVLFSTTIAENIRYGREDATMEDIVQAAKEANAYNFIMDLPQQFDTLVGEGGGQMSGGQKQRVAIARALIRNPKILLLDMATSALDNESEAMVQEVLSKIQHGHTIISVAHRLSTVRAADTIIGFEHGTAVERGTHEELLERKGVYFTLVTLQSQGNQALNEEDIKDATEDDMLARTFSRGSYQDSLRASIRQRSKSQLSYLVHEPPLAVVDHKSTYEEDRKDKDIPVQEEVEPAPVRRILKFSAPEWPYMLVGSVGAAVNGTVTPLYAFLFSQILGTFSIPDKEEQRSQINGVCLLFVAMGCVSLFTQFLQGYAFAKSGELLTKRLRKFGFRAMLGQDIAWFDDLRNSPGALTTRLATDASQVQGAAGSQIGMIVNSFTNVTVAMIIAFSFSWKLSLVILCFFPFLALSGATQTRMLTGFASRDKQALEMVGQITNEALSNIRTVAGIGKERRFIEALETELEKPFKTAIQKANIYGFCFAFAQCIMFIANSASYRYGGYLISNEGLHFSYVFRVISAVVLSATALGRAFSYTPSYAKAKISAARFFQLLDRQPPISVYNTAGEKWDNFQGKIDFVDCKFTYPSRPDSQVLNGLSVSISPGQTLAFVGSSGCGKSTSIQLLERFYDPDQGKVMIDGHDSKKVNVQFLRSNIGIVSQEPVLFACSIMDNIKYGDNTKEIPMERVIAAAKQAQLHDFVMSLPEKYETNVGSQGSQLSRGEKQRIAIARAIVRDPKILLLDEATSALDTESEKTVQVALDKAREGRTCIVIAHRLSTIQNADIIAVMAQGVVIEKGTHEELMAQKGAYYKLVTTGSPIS
The subject of another series is TAK-875-treated patients. Particulars: cited from earlier work; for patients with ALT elevations > 3× ULN: clinical.
Series [5] has as its system HepG2 cells. Nature of the series: In vitro ROS assay. Format: cell-based, human. As to conditions: nominal media concentrations up to 200 μM, 1 h or 24 h.
The conditions of series [6]: rat; ref unpublished data; cited from earlier work.

As to `Cc1cc(OCCCS(C)(=O)=O)cc(C)c1-c1cccc(COc2ccc3c(c2)OC[C@H]3CC(=O)O[C@@H]2O[C@H](C(=O)O)[C@@H](O)[C@H](O)[C@H]2O)c1` [TAK-875-Glu], the “effect on oxygen consumption rate (OCR)” value in series [1] is reported as “reduce the oxygen consumption rate (OCR) in a dose-dependent manner”. In the series with HepG2 cells [2], the “effect on OCR / basal respiration” value is on record as “no effect on basal respiration” and the effects on mitochondria result is “negligible effects on mitochondria”. Further, the compound-induced oxidative stress entry in series [3] was “no evidence of compound-induced oxidative stress was detected; also recorded: not found to be inducers of oxidative stress”.
Consider `Cc1cc(OCCCS(C)(=O)=O)cc(C)c1-c1cccc(COc2ccc3c(c2)OC[C@H]3CC(=O)O)c1` [TAK-875, fasiglifam], for which the “effect on blood glucose levels and HbA1c” value in the series with patients with T2D is “lowered blood glucose levels and glycated hemoglobin (HbA1c)”. Moreover, at human NTCP, the “mode of NTCP inhibition” value is reported as “competitive”. For the same compound, the “effect on oxygen consumption rate (OCR)” value in series [1] was “reduce the oxygen consumption rate (OCR) in a dose-dependent manner”. In series [4], this compound returned a Ki of 17.2 µM. Further, the “mode of BSEP inhibition” value in series [4] (based on alpha value, Km and Vmax trends) is “mixed”. For the same compound, in [4] (mixed-type inhibition model), the “BSEP alpha constant for inhibition” value was found to be 2.172. In addition, in the series with HepG2 cells [2], the “effect on OCR / basal respiration” value is recorded as “dose-dependent reduction in OCR”. Further, the “cases of serious liver injury, incidence” value in the series on TAK-875-treated patients (clinical trials, ref Marcinak et al., 2018) is 0.03%. The “patients with ALT elevations > 3× ULN” value in the series with TAK-875-treated patients (daily doses of 200 mg, ref unpublished data) is on record as 4.0%; with TAK-875-treated patients (daily doses ranging from 25 to 50 mg, ref Marcinak et al., 2018), 2.8%. Also, the “cases of serious liver injury” value with TAK-875-treated patients (in 9139 TAK-875-treated patients, ref Marcinak et al., 2018) is given as 3 cases. The “ROS production / oxidative stress (DHE fluorescence)” value in the series with HepG2 cells [5] is on record as “not observed”. For the same compound, the compound-induced oxidative stress entry in series [3] is “no evidence of compound-induced oxidative stress was detected; also recorded: not found to be inducers of oxidative stress”. Besides, the “concentration in liver versus plasma” value in series [6] was “roughly equivalent”.

Broadly, the Ki is the dissociation constant of the complex between target and ligand, obtained from inhibition or displacement.
